Data: article PMC12394898 (Chemical Science, 2025)
Like-named read-outs stand apart in the source and are kept apart here.

How the values were obtained:
[1] = system: HT-29; test: Cytotoxic activity, crystal violet staining; assay type: cell-based, human; conditions: read-out: IC50 HT-29, HT-29 cells, 72 hours incubation
[2] = system: MCF-7; test: Cytotoxic activity, crystal violet staining; assay type: cell-based, human; conditions: read-out: IC50 MCF-7, MCF-7 cells, 96 hours incubation
[3] = system: A-549; test: Cytotoxic activity, crystal violet staining; assay type: cell-based, human; conditions: read-out: IC50 A-549, A-549 cells, 72 hours incubation
[4] = system: organoids from colon cancer tissues (CRC-PDTO1-4); test: Patient-Derived Organoid cytotoxicity assay; assay type: cell-based, human
How it was run: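 Patient-derived colorectal cancer tumor organoids (3D model) came from the C.R.O. biobank. Oxaliplatin, the standard treatment, served as positive control. Dose-response IC50 values were obtained per organoid line.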

[5] = system: HT-29; conditions: read-out: average IC50 in HT-29 colon cancer cells; literature value; cited from earlier work
[6] = system: A2780; test: Cytotoxicity on ovarian cancer cell line; assay type: cell-based, human; conditions: read-out: IC50 A2780
[7] = target: T1, recombinant human TrxR (TrxR1) (Homo sapiens, UniProt Q16881); test: Thioredoxin reductase inhibition assay; assay type: biochemical
T1 sequence (Q16881 1-499 isoform Q16881-5): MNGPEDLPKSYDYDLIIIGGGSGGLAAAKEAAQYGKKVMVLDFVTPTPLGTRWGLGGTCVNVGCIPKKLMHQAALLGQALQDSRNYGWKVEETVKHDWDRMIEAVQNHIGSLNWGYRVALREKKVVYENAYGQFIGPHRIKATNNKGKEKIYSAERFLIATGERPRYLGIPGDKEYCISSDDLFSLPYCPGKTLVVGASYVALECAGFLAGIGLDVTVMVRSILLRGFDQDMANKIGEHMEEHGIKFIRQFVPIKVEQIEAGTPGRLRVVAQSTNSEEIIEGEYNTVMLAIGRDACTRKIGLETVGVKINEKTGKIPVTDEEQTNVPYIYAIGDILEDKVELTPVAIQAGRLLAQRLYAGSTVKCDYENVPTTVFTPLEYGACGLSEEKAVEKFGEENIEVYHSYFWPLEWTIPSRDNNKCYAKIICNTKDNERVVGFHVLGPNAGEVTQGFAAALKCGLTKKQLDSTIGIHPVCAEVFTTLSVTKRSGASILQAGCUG

[8] = Stability in water; assay type: physicochemical; conditions: 4 mg in DMSO-d6 (0.4 mL) diluted with D2O to 0.5 mL, 48 hours
[9] = system: organoids from HGSOC tissues (HGSOC-PDTO1-4); test: Patient-Derived Organoid cytotoxicity assay; assay type: cell-based, human
How it was run: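 Patient-derived high-grade serous ovarian cancer tumor organoids (3D model) came from the C.R.O. biobank. Carboplatin, the standard treatment, served as positive control. Dose-response IC50 values were obtained per organoid line.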

[10] = system: A2780; conditions: read-out: average IC50 in A2780 ovarian cancer cells; literature value; cited from earlier work
[11] = read-out: IC50 CRC-PDTO1, organoid CRC-PDTO1, 96 hours of treatment
[12] = read-out: IC50 CRC-PDTO2, organoid CRC-PDTO2, 96 hours of treatment
[13] = read-out: IC50 CRC-PDTO3, organoid CRC-PDTO3, 96 hours of treatment
[14] = read-out: IC50 CRC-PDTO4, organoid CRC-PDTO4, 96 hours of treatment
[15] = 50 μM for 96 hours, compared to non-treated controls
[16] = read-out: IC50 HGSOC-PDTO1, organoid HGSOC-PDTO1, 96 hours of treatment
[17] = read-out: IC50 HGSOC-PDTO2, organoid HGSOC-PDTO2, 96 hours of treatment
[18] = read-out: IC50 HGSOC-PDTO3, organoid HGSOC-PDTO3, 96 hours of treatment
[19] = read-out: IC50 HGSOC-PDTO4, organoid HGSOC-PDTO4, 96 hours of treatment

| Compound | IC50 [1] | IC50 [2] | IC50 [3] | also measured |
| --- | --- | --- | --- | --- |
| Cc1c(C)n(-c2c(C(C)C)cccc2C(C)C)[c](=[Au][Se]c2ccccc2)n1-c1c(C(C)C)cccc1C(C)C [1d, [Au(IPr^Me)Se(C6H5)]] | > 100 µM | 6.1 ± 0.3 µM | > 100 µM |  |
| [Au(PPh3)Se(C6H5)] [1o] | 2.8 ± 0.2 µM | 1.7 ± 0.08 µM | 2.9 ± 0.4 µM |  |
| [Au(MeIMes)Se(C6H5)] [1h] | 4 ± 1 µM | 3.4 ± 0.6 µM | 4 ± 0.5 µM |  |
| [Au(BzIPr)Se(C6H5)] [1f] | 1.08 ± 0.05 µM | 1.9 ± 0.4 µM | 0.32 ± 0.04 µM |  |
| Cc1cc(C)c(N2CCN(c3c(C)cc(C)cc3C)[C]2=[Au][Se]c2ccccc2)c(C)c1 [1k, [Au(SIMes)Se(C6H5)]] | 9.9 ± 0.3 µM | 4.4 ± 0.1 µM | 6.3 ± 0.6 µM |  |
| O=C1[O][Pt]2([NH][C@@H]3CCCC[C@H]3[NH]2)[O]C1=O [Oxaliplatin, reference compound] |  |  |  | IC50 [4, 11]: 1.4 ± 0.9 µM; IC50 [4, 12]: 4 ± 1 µM; IC50 [4, 13]: > 100 µM; IC50 [4, 14]: > 100 µM; IC50 [5]: 7 µM |
| CC(C)c1cccc(C(C)C)c1-n1ccn(-c2c(C(C)C)cccc2C(C)C)[c]1=[Ag][Se]c1ccccc1 [1q, [Ag(IPr)Se(C6H5)]] | 1.2 ± 0.3 µM | 0.9 ± 0.2 µM | 0.8 ± 0.1 µM |  |
| N.N.[Cl][Pt][Cl] [Cisplatin, reference compound] | 7 ± 0.5 µM | 5.3 ± 0.8 µM | 3 ± 0.4 µM | IC50 [6]: 1000 nM |
| CC(C)c1cccc(C(C)C)c1-n1ccn(-c2c(C(C)C)cccc2C(C)C)[c]1=[Au][Se]c1ccccc1 [1a, [Au(IPr)Se(C6H5)]] | 3.1 ± 0.5 µM | 3.6 ± 0.5 µM | 4.5 ± 0.9 µM | inhibition of the enzyme (TrxR1) ([7]; highest applied dosage of 100 μM): did not show any inhibition; stability in water [8]: No change |
| [Au(MonoIPent)Se(C6H5)] [1m] | 0.35 ± 0.05 µM | 0.27 ± 0.04 µM | 0.27 ± 0.03 µM | brightfield appearance of CRC PDTOs after treatment [4, 15]: visible reductions in organoid size, density, and structural integrity; IC50 [4, 11]: 13 ± 9 µM; IC50 [4, 12]: 6 ± 2 µM; IC50 [4, 13]: 3.4 ± 0.5 µM; IC50 [4, 14]: 9 ± 5 µM; IC50 ([7]; read-out: TrxR inhibition average IC50, recombinant human TrxR, 75 min at 37 °C): 180 ± 50 nM; brightfield appearance of HGSOC PDTOs after treatment [9, 15]: visible reductions in organoid size, density, and structural integrity; IC50 [9, 16]: 17 ± 8 µM; IC50 [9, 17]: 4 ± 2 µM; IC50 [9, 18]: 6 ± 2 µM; IC50 [9, 19]: 7 ± 5 µM; stability in water [8]: No change; IC50 [6]: 400 ± 100 nM |
| [Au(MeIPr)Se(C6H5)] [1g] | 2.2 ± 0.5 µM | 2.4 ± 0.5 µM | 1.5 ± 0.3 µM |  |
| N.N.O=C([O-])C1(C(=O)[O-])CCC1.[Pt+2] [Carboplatin, reference compound] |  |  |  | IC50 [9, 16]: 3.5 ± 0.7 µM; IC50 [9, 17]: 3 ± 1 µM; IC50 [9, 18]: > 100 µM; IC50 [9, 19]: > 100 µM; IC50 [10]: 8 µM |
| [Au(IPr)Se(C6H4CF3)] [2a] | 88 ± 8 µM | 48 ± 5 µM | 55 ± 10 µM |  |
| CC(C)c1cccc(C(C)C)c1N1CCN(c2c(C(C)C)cccc2C(C)C)[C]1=[Au][Se]c1ccccc1 [1b, [Au(SIPr)Se(C6H5)]] | > 100 µM | > 100 µM | > 100 µM |  |
| CC(C)c1cccc(C(C)C)c1-n1ccn(-c2c(C(C)C)cccc2C(C)C)[c]1=[Cu][Se]c1ccccc1 [1p, [Cu(IPr)Se(C6H5)]] | 1 ± 0.3 µM | 0.4 ± 0.3 µM | 0.7 ± 0.1 µM |  |
| CC(=O)OC[C@H]1O[C@@H]([S-])[C@H](OC(C)=O)[C@@H](OC(C)=O)[C@@H]1OC(C)=O.CCP(CC)CC.[Au+] [Auranofin, reference compound] | 4.9 ± 0.5 µM | 1.5 ± 0.2 µM | 3.7 ± 0.4 µM |  |
| [Au(ImPyIPr)Se(C6H5)] [1i] | 12.6 ± 0.8 µM | 4.3 ± 0.4 µM | 5.97 ± 0.08 µM |  |
| CCC(CC)c1cccc(C(CC)CC)c1-n1ccn(-c2c(C(CC)CC)cccc2C(CC)CC)[c]1=[Au][Se]c1ccccc1 [1l, [Au(IPent)Se(C6H5)]] | > 100 µM | > 100 µM | > 100 µM |  |
| Cc1cc(C(c2ccccc2)c2ccccc2)c(-n2ccn(-c3c(C(c4ccccc4)c4ccccc4)cc(C)cc3C(c3ccccc3)c3ccccc3)[c]2=[Au][Se]c2ccccc2)c(C(c2ccccc2)c2ccccc2)c1 [1c, [Au(IPr*)Se(C6H5)]] | > 100 µM | > 100 µM | > 100 µM |  |
